# Results published in ChEMBL document CHEMBL1156780, “6-(Het)aryl-7-deazapurine ribonucleosides as novel potent cytostatic agents” (J Med Chem, 2010).
# How the values were obtained:
# [1] = Cytotoxicity against human HeLaS3 cells after 3 days by XTT assay; type: functional, cell-based; settings: HeLa S3, 72 h
# [2] = test system: HL-60; assay: Cytotoxicity against human HL60 cells after 3 days by XTT assay; type: functional, cell-based; settings: HL-60, 72 h
# How it was run: (§1)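 Cell viability of CCRF-CEM, HL60 and HeLa cells measured by XTT assay after 72 h incubation with compounds. IC₅₀ taken as mean of 2–4 independent experiments.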
# [3] = test system: CCRF-CEM; assay: Cytotoxicity against human CCRF-CEM cells after 3 days by XTT assay; type: functional, cell-based; settings: 72 h; how it was run: as §1
# [4] = test system: HCT-116; assay: Cytostatic activity against human HCT116 cells after 5 days by SRB assay; type: functional; settings: HCT-116, 120 h
# How it was run: (§2)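 Cells seeded in RPMI (colon, breast, lung lines), MEM (Du145) or F12K (PC3) with 10% FBS, 37 °C overnight. Day-zero plates fixed with cold 10% TCA. Compounds added as 5-fold serial dilutions for 5 days. Fixed, stained with 0.057% SRB in 1% acetic acid, dye solubilized in 10 mM Tris pH 10.5, A500 read. Growth % corrected for day-0 OD; GIC₅₀ from sigmoidal fit.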
# [5] = test system: DU-145; assay: Cytostatic activity against human DU145 cells after 5 days by SRB assay; type: functional; settings: DU-145, 120 h; how it was run: as §2
# [6] = test system: A549; assay: Cytostatic activity against human A549 cells after 5 days by SRB assay; type: functional; settings: A549, 120 h; how it was run: as §2
# [7] = Cytostatic activity against human Hs578 cells after 5 days by SRB assay; type: functional; settings: Hs578, 120 h; how it was run: as §2
# [8] = test system: NCI-H23; assay: Cytotoxicity against human NCI-H23 cells after 5 days by SRB assay; type: functional; settings: NCI-H23, 120 h; how it was run: as §2
# [9] = test system: BT-549; assay: Cytotoxicity against human BT549 cells after 5 days by SRB assay; type: functional; settings: BT-549, 120 h; how it was run: as §2
# [10] = test system: PC-3; assay: Cytotoxicity against human PC3 cells after 5 days by SRB assay; type: functional; settings: PC-3, 120 h; how it was run: as §2
# [11] = test system: HCT-15; assay: Cytotoxicity against human HCT15 cells after 5 days by SRB assay; type: functional; settings: HCT-15, 120 h; how it was run: as §2
SMILES,GI50 [4] [nM],GI50 [5] [nM],GI50 [6] [nM],IC50 [1] [nM],IC50 [2] [nM],IC50 [3] [nM],GI50 [7] [nM],GI50 [8] [nM],GI50 [9] [nM],GI50 [10] [nM],GI50 [11] [nM]
OC[C@H]1O[C@@H](n2ccc3c(Cc4ccccc4)ncnc32)[C@H](O)[C@@H]1O,> 10000,> 10000,> 10000,> 7500,> 10000,3800,> 10000,,,,
OC[C@H]1O[C@@H](n2cc(F)c3c(-c4c[nH]cn4)ncnc32)[C@H](O)[C@@H]1O,> 10000,890,> 10000,12200,,1800,2100,,,,
OC[C@H]1O[C@@H](n2ccc3c(-c4ccccn4)ncnc32)[C@H](O)[C@@H]1O,> 10000,390,4900,,> 40000,1500,> 10000,,,,
OC[C@H]1O[C@@H](n2ccc3c(-c4c[nH]cn4)ncnc32)[C@H](O)[C@@H]1O,3700,94,2600,3300,,710,1900,,,,
OC[C@H]1O[C@@H](n2ccc3c(-c4ccc[nH]4)ncnc32)[C@H](O)[C@@H]1O,> 10000,630,> 10000,,,10000,1300,,,,
OC[C@H]1O[C@@H](n2ccc3c(-c4ccc(F)cc4)ncnc32)[C@H](O)[C@@H]1O,> 10000,730,> 10000,2900,52700,23200,2500,,,,
OC[C@H]1O[C@@H](n2ccc3c(-c4ccn[nH]4)ncnc32)[C@H](O)[C@@H]1O,7300,410,3300,1100,10100,910,3900,,,,
COc1ccc(-c2ncnc3c2ccn3[C@@H]2O[C@H](CO)[C@@H](O)[C@H]2O)cc1,> 10000,1300,> 10000,> 10000,> 10000,10900,> 10000,,,,
OC[C@H]1O[C@@H](n2ccc3c(-c4ccc[se]4)ncnc32)[C@H](O)[C@@H]1O,340,28,230,7400,2800,1500,290,,,,
OC[C@H]1O[C@@H](n2ccc3c(-c4cccnc4)ncnc32)[C@H](O)[C@@H]1O,> 10000,> 10000,> 10000,> 10000,> 10000,> 10000,> 10000,,,,
OC[C@H]1O[C@@H](n2ccc3c(-c4cn[nH]c4)ncnc32)[C@H](O)[C@@H]1O,5700,75,6200,4100,,1000,3100,,,,
OC[C@H]1O[C@@H](n2cc(F)c3c(-c4ccccc4)ncnc32)[C@H](O)[C@@H]1O,> 10000,580,> 10000,2600,> 40000,3100,> 10000,,,,
OC[C@H]1O[C@@H](n2ccc3c(-c4ccccc4)ncnc32)[C@H](O)[C@@H]1O,> 10000,1100,> 10000,> 40000,,4000,> 10000,,,,
Nc1nc(Cl)nc2c1ncn2[C@@H]1O[C@H](CO)[C@@H](O)[C@@H]1F [CLOFARABINE],,,,,,,,40,65,63,180

# Further molecules by falling GI50 [4], results first:
GI50 [4] [nM],GI50 [5] [nM],GI50 [6] [nM],SMILES,IC50 [1] [nM],IC50 [2] [nM],IC50 [3] [nM],GI50 [7] [nM],GI50 [8] [nM],GI50 [9] [nM],GI50 [10] [nM],GI50 [11] [nM]
2600,1200,4400,CCc1ncnc2c1ccn2[C@@H]1O[C@H](CO)[C@@H](O)[C@H]1O,3600,5600,1250,4700,,,,
2000,54,1100,OC[C@H]1O[C@@H](n2cc(Cl)c3c(-c4ccoc4)ncnc32)[C@H](O)[C@@H]1O,2700,2500,1100,1600,,,,
1400,140,2500,OC[C@H]1O[C@@H](n2cc(Cl)c3c(-c4ccccc4)ncnc32)[C@H](O)[C@@H]1O,420,1200,910,> 10000,,,,
1300,24,900,OC[C@H]1O[C@@H](n2cc(F)c3c(-c4nccs4)ncnc32)[C@H](O)[C@@H]1O,3100,1000,550,570,,,,
500,30,360,OC[C@H]1O[C@@H](n2ccc3c(-c4cc[nH]c4)ncnc32)[C@H](O)[C@@H]1O,260,1200,280,440,,,,
480,19,410,OC[C@H]1O[C@@H](n2ccc3c(-c4nccs4)ncnc32)[C@H](O)[C@@H]1O,130,1200,390,290,,,,
450,30,250,OCc1ncnc2c1ccn2[C@@H]1O[C@H](CO)[C@@H](O)[C@H]1O,350,2200,450,53,,,,
450,9,190,OC[C@H]1O[C@@H](n2cc(F)c3c(-c4ccc[nH]4)ncnc32)[C@H](O)[C@@H]1O,230,3300,410,310,,,,
270,13,380,OC[C@H]1O[C@@H](n2cc(Cl)c3c(-c4cccs4)ncnc32)[C@H](O)[C@@H]1O,28200,5500,2700,1600,,,,
250,10,130,OC[C@H]1O[C@@H](n2cc(F)c3c(-c4cc[nH]c4)ncnc32)[C@H](O)[C@@H]1O,8900,1900,930,360,,,,
220,32,630,OC[C@H]1O[C@@H](n2ccc3c(-c4ccsc4)ncnc32)[C@H](O)[C@@H]1O,,> 40000,4000,710,,,,
140,66,380,OC[C@H]1O[C@@H](n2cc(F)c3c(-c4ccsc4)ncnc32)[C@H](O)[C@@H]1O,210,4900,560,810,,,,
100,18,380,OC[C@H]1O[C@@H](n2cc(Cl)c3c(-c4ccsc4)ncnc32)[C@H](O)[C@@H]1O,340,1600,1000,110,,,,
39,5,110,OC[C@H]1O[C@@H](n2cc(F)c3c(-c4ccco4)ncnc32)[C@H](O)[C@@H]1O,8000,1200,1400,180,4300,110,75,57
18,5,60,OC[C@H]1O[C@@H](n2cc(F)c3c(-c4ccoc4)ncnc32)[C@H](O)[C@@H]1O,170,2000,1000,180,,,,
